From ChEMBL document CHEMBL2046300, “A laccase-catalysed one-pot synthesis of aminonaphthoquinones and their anticancer activity” (2012)

Key:
Format in all cases: functional
TK-10 = assay: Antiproliferative activity against human TK10 cells after 48 hrs by SRB assay; conditions: TK-10, 48 h; for CC50: read-out: LC50 (the source's name)
Procedure, shortened: (§1)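 Cells kept as monolayers in RPMI with 5% FBS, 2 mM L-glutamine and 50 μg/mL gentamicin (37 °C, 5% CO2), used at passages 3–19. They were plated at 7–10 000 cells/well for 24 h, with a T0 plate TCA-fixed at drug addition. Compounds in DMSO, diluted in medium, at 5 concentrations (0.01–100 μM) for 48 h, duplicate. SRB read at 540 nm; net % growth gave GI50, TGI, LC50.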

UACC-62 = assay: Antiproliferative activity against human UACC62 cells after 48 hrs by SRB assay; conditions: UACC-62, 48 h; for CC50: read-out: LC50 (the source's name); procedure, shortened: as §1
MCF7 = assay: Antiproliferative activity against human MCF7 cells after 48 hrs by SRB assay; conditions: MCF7, 48 h; for CC50: read-out: LC50 (the source's name); procedure, shortened: as §1
HeLa = assay: Antiproliferative activity against human HeLa cells after 48 hrs by SRB assay; conditions: for CC50: read-out: LC50 (the source's name)

Row | SMILES | GI50 (TK-10) [µM] | TGI (TK-10) [µM] | CC50 (TK-10) [µM] | GI50 (UACC-62) [µM] | TGI (UACC-62) [µM] | CC50 (UACC-62) [µM] | GI50 (MCF7) [µM] | TGI (MCF7) [µM] | CC50 (MCF7) [µM] | GI50 (HeLa) [µM] | TGI (HeLa) [µM] | CC50 (HeLa) [µM]
1 | O=C(O)C1=C(Nc2cccc(Cl)c2)C(=O)c2ccccc2C1=O | 35.9 | > 100 | > 100 | 17 | 49.1 | 81.2 | 43.2 | > 100 | > 100 | 37.3 | 70.7 | > 100
2 | N#Cc1cccc(NC2=C(C(=O)O)C(=O)c3ccccc3C2=O)c1 | 23.7 | 76.2 | > 100 | 3.99 | 7.17 | 19.3 | 15.1 | 53.8 | 92.4 | 16 | 49.1 | 82.3
3 | COc1cc([C@@H]2c3cc4c(cc3[C@@H](O[C@@H]3O[C@@H]5CO[C@@H](C)O[C@H]5[C@H](O)[C@H]3O)[C@H]3COC(=O)[C@H]23)OCO4)cc(OC)c1O [ETOPOSIDE] | 7.19 | 49.7 | > 100 | 0.89 | 52.7 | > 100 | 0.56 | > 100 | > 100 | 3.56 | 40.2 | 87.5
4 | O=C(O)C1=C(Nc2ccc(Cl)cc2F)C(=O)c2ccccc2C1=O | 13.4 | 93.3 | > 100 | 4.17 | 7.94 | 40.4 | 21.4 | 54.9 | 88.5 | 25.2 | 55.5 | 85.9
5 | O=C(O)C1=C(Nc2ccccc2)C(=O)c2ccccc2C1=O | 74.1 |  | > 100 | 6.66 | 30.7 | 73.1 | 42.6 | > 100 | > 100 | 49.2 | 97.2 | > 100
6 | O=C(O)C1=C(Nc2ccccc2Cl)C(=O)c2ccccc2C1=O | 80.7 | > 100 | > 100 | 31 | 65.8 | > 100 | 63.5 | > 100 | > 100 | 28 | 60.3 | 90.2
7 | O=C(O)C1=C(Nc2cccc(F)c2)C(=O)c2ccccc2C1=O | 24.7 | > 100 | > 100 | 5.28 | 13.7 | 59.4 | 9.08 | 48.4 | 91 | 28 | 60.3 | 92.5
8 | O=C(O)C1=C(Nc2ccccc2F)C(=O)c2ccccc2C1=O | 36.9 | > 100 | > 100 | 5.67 | 23.3 | 65.4 | 9.84 | 50.8 | 92.2 | 47.5 | 97 | > 100
9 | CC(C)c1ccc(NC2=C(C(=O)O)C(=O)c3ccccc3C2=O)cc1 | 8.38 | 63.6 | > 100 | 5.19 | 10.8 | 58.1 | 37.7 | > 100 | > 100 | 38.3 | 73 | > 100
10 | O=C(O)C1=C(Nc2ccc(F)cc2)C(=O)c2ccccc2C1=O | 46.6 | > 100 | > 100 | 7.54 | 35 | 72.1 | 38.1 | 98.9 | > 100 | 36.2 | 67.3 | 98.4
11 | O=C(O)C1=C(Nc2ccc(Cl)cc2)C(=O)c2ccccc2C1=O | 13 | 79 | > 100 | 3.98 | 7.83 | 55.1 | 17.2 | 55.1 | 93 | 24.8 | 55.4 | 86.1
12 | O=C(O)C1=C(Nc2ccc(CCO)cc2)C(=O)c2ccccc2C1=O | 91.1 | > 100 | > 100 | 7.17 | 35.3 | 72 | 54.9 | > 100 | > 100 | 72.5 | > 100 | > 100
